Test results as given in ChEMBL document CHEMBL1121658, “Novel immunosuppressive agents. Potent immunological activity of some bensothiopyrano [4,3-c]pyrazol-3-ones” (J Med Chem, 1981).

Columns and labels:
[1] = organism: Mus musculus; experiment: Compound was evaluated for the dose required to inhibit the cellular response to 50% (immune activity); format: functional
Outline: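 Cellular response to EL4 in Balb/c mice measured by spleen-cell lysis of 51Cr-labeled EL4 cells (3 h, 37 °C). Mice were given oral daily doses from day 0 to day 9 at several levels, tested up to 300 mg/kg. ED50 was obtained by linear interpolation between the doses giving above and below 50% inhibition.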

[2] = tested on: Mus musculus; experiment: Compound was evaluated for immunological activity in mice as the percentage of suppression of the humoral response to EI4 tumor cells at 10 mg/kg, po; format: functional
Outline: (§1)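 Balb/c mice, groups of 10, immunized ip on day 0 with 10^7 EL4 cells. Dosed orally 10 mg/kg once daily days 0-9, in water with a little NaOH (pH ~8.5); saline controls. Titer taken as the dilution giving 50% maximal lysis; reported as % inhibition of control titer.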

[3] = tested on: Mus musculus; experiment: Immunological activity in mice as the percentage of suppression of the cellular response to EI4 tumor cells at 10 mg/kg; format: functional
Outline: (§2)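 Balb/c mice, groups of 10, immunized ip on day 0 with 10^7 EL4 ascites tumor cells. Dosed orally 10 mg/kg once daily days 0-9, in water with a little NaOH (circa pH 8.5); saline controls. On day 10, spleen cells (1.5×10^7 viable) incubated with 51Cr-labeled EL4 cells (0.5×10^6) for 3 h at 37 °C in 10% CO2. Lysis corrected for spontaneous release; reported as % inhibition of control lysis.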

[4] = organism: Mus musculus; experiment: Compound was evaluated for the dose required to inhibit the humoral response to 50% (immune activity); format: functional
Outline: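 Humoral response to EL4 in Balb/c mice measured as complement-dependent lysis titer of 51Cr-labeled EL4 cells by day-10 sera. Mice were given oral daily doses from day 0 to day 9 at several levels. ED50 was obtained by linear interpolation between the doses bracketing 50% inhibition of the control titer.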

[5] = Acid dissociation constant was determined; format: ADME
Outline: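 pKa by potentiometric titration in 2:1 dioxane-H2O (v/v) against 0.5 N NaOH; apparent pKa read as the pH at half-neutralization.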

[6] = tested on: Mus musculus; experiment: Compound was evaluated for immunological activity in mice as the percentage of suppression of the humoral response to EI4 tumor cells at 10 mg/kg, po; Data unreliable; format: functional, organism-based; parameters: dose 10 mg/kg; outline: as §1
[7] = tested on: Mus musculus; experiment: Compound was evaluated for immunological activity in mice as the percentage of suppression of the cellular response to EI4 tumor cells at 10 mg/kg, po; format: functional; outline: as §2

| SMILES | ED50 [1] [mg/kg] | Suppression [2] [%] | Suppression [3] [%] | ED50 [4] [mg/kg] | pKa [5] | Suppression [6] | Suppression [7] [%] |
| --- | --- | --- | --- | --- | --- | --- | --- |
| Oc1c2c(nn1-c1cc(Cl)cc(Cl)c1)-c1ccccc1SC2 | 31 | 73 | 19 | 8 | – | – | – |
| Oc1c2c(nn1-c1ccc(Cl)cc1)-c1ccccc1SC2 | 2 | >90 | >90 | 0.5 | 7.56 | – | – |
| Oc1c2c(nn1-c1ccccc1)-c1ccccc1SC2 | 130 | – | 1 | 70 | 7.48 | Data unreliable | – |
| Oc1c2c(nn1-c1c(Cl)cccc1Cl)-c1ccccc1SC2 | – | 4 | 1 | – | – | – | – |
| [O-][S+]1Cc2c(nn(-c3ccc(Cl)cc3)c2O)-c2ccccc21 (centres undefined) | – | >90 | >90 | – | – | – | – |
| Cn1nc2c(c1O)CSc1ccccc1-2 | – | -3 | 14 | – | – | – | – |
| Oc1c2c(nn1-c1cccc(Cl)c1Cl)-c1ccccc1SC2 | – | 51 | 5 | – | 7.28 | – | – |
| Oc1c2c(nn1-c1ccc(C(F)(F)F)cc1)-c1ccccc1SC2 | 6.5 | >90 | 71 | 6 | – | – | – |
| Oc1[nH]nc2c1CSc1ccccc1-2 | – | – | 1 | – | – | Data unreliable | – |
| Oc1c2c(nn1CC(F)(F)F)-c1ccccc1SC2 | – | 17 | -2 | – | – | – | – |
| COc1ccc(-n2nc3c(c2O)CSc2ccccc2-3)cc1 | 240 | -6 | -11 | 150 | 7.76 | – | – |
| Oc1c2c(nn1-c1cccc(Cl)c1)-c1ccccc1SC2 | 45 | 67 | – | 9 | – | – | 16 |
| O=c1c2csc3ccccc3c-2nn1-c1ccc(Cl)cc1 | – | >90 | 63 | – | – | – | – |
| O=P1(N(CCCl)CCCl)NCCCO1 (centres undefined) [CYCLOPHOSPHAMIDE ANHYDROUS] | – | >90 | 52 | – | – | – | – |
| CS(=O)(=O)c1ccc(-n2nc3c(c2O)CSc2ccccc2-3)cc1 | > 300 | 28 | 1 | 170 | – | – | – |
| Oc1c2c(nn1-c1ccc(Br)cc1)-c1ccccc1SC2 | 3.3 | >90 | 84 | 2 | 7.13 | – | – |
| O=[N+]([O-])c1ccc(-n2nc3c(c2O)CSc2ccccc2-3)cc1 | – | – | 27 | – | – | Data unreliable | – |
| Cn1cnc([N+](=O)[O-])c1Sc1ncnc2[nH]cnc12 [AZATHIOPRINE] | – | 6 | -3 | – | – | – | – |
| Oc1c2c(nn1-c1ccc(Cl)cc1Cl)-c1ccccc1SC2 | – | 20 | -4 | – | – | – | – |
| Oc1c2c(nn1-c1ccccn1)-c1ccccc1SC2 | – | -19 | 2 | – | – | – | – |
| Oc1c2c(nn1Cc1ccccc1)-c1ccccc1SC2 | – | 0 | -3 | – | – | – | – |
| Oc1c2c(nn1-c1ccc(F)cc1)-c1ccccc1SC2 | 5.5 | >90 | 86 | 3.3 | – | – | – |
| Oc1c2c(nn1-c1ccc(Cl)c(Cl)c1)-c1ccccc1SC2 | 3 | 87 | 62 | 1 | – | – | – |
| Oc1c2c(nn1-c1ccccc1Cl)-c1ccccc1SC2 | – | 45 | 8 | – | 7.74 | – | – |
| Cc1ccc(-n2nc3c(c2O)CSc2ccccc2-3)cc1 | – | 46 | 19 | – | 7.64 | – | – |
| Sc1ncnc2nc[nH]c12 [MERCAPTOPURINE ANHYDROUS] | – | 52 | 63 | – | – | – | – |
